Assay results collected from several papers.
Compare with care: the assays were run in different laboratories.
Effect on: metabolic stability
Species: human

With CC(C)CC(=O)OC[C@H]1O[C@@](C#N)(c2ccc3c(N)ncnn23)[C@H](O)[C@@H]1O the hepatocyte CLint was greater than 318 µL/min/10⁶ cells (hepatocytes).
C[C@]12CC[C@H]3[C@@H](CCC4=CC(=O)CC[C@@]43C)[C@@H]1CC[C@@H]2O has a microsomal CLint of 63.9 µL/min/mg (liver microsomes).
NCCOCC(=O)N1CCCC(C(=O)NCc2nc(-c3ccc(-c4ccc(F)cc4)cc3)cs2)C1 (stereo not shown) gave a scaled CLint of less than 4.3 mL/min/kg (liver microsomes).
With O=c1[nH]c2ccccc2n1C1CCN(CCCC(c2ccc(F)cc2)c2ccc(F)cc2)CC1 the microsomal CLint was 3.4 µL/min/mg (liver microsomes; 100 ng/mL).
For CC1(C)NC(=O)N(c2ccc(F)c(C(F)(F)F)c2F)C1=O, the microsomal CLint was less than 7 µL/min/mg (liver microsomes).
The scaled CLint of C[C@]12CC[C@H]3[C@@H](CCC4=CC(=O)CC[C@@]43C)[C@@H]1CC[C@@H]2O is reported as 125 mL/min/kg (liver microsomes; pH 7.4).
The microsomal CLint of Cc1[nH]c(C)c(S(=O)(=O)Nc2ccc(S(F)(F)(F)(F)F)cc2)c1C(=O)N1CCC(F)(F)C1 is reported as 26 µL/min/mg (liver microsomes).
The microsomal CLint of CC1(C)NC(=O)N(c2cc(Cl)c(F)c(C(F)(F)F)c2)C1=O is reported as less than 7 µL/min/mg (liver microsomes).
O=C1CCC(N2Cc3c(ccc4c3OCC43CCN(Cc4ccccc4)CC3)C2=O)C(=O)N1 (stereo not shown) has a scaled CLint of 20.9 mL/min/kg (liver microsomes; 1 µM).
For Cc1[nH]c(C)c(S(=O)(=O)Nc2ccc(S(F)(F)(F)(F)F)c(Cl)c2)c1C(=O)N1CCC(F)(F)C1, the microsomal CLint was 53.1 µL/min/mg (liver microsomes).
